Results pooled from the literature.
Lines come from different studies, so protocols differ. pIC50: −log10 of the molar value.
Cell line: K562
Effect on: cell growth or viability

O=C(NO)c1ccc(Cn2cnc3c(Nc4cccc([N+](=O)[O-])c4)ncnc32)cc1 — pIC50 (MTT; 72 h): 4.98
CN1CCC(NC2CCc3[nH]c4c(C(N)=O)ccc(-c5ccccc5Cl)c4c3C2)CC1 (stereo not shown) — pIC50: 7.67
FC(F)(F)c1ccc(-c2cc(CNc3cccc4cccnc34)on2)cc1 — pIC50 (MTS; 72 h): < 4.00
CC(C)[C@@H]1NC(=O)[C@H](Cc2c[nH]cn2)NC1=O — pIC50 (MTT): < 4.82
COc1cccc2c1C(=O)c1c(O)c3c(c(O)c1C2=O)C[C@@](O)(C(=O)CO)C[C@@H]3O[C@H]1C[C@H](N)[C@H](O)[C@H](C)O1 — pIC50 (96 h): 6.89
CC(C)[C@@H]1NC(=O)/C(=C/c2cnc[nH]2)NC1=O — pIC50 (MTT): < 4.82
c1ccc(-c2cc(CNc3cccc4cccnc34)on2)cc1 — pIC50 (MTS; 72 h): < 4.00
O=C(NO)c1ccc(Cn2cnc3c(Nc4ccc(Br)cc4F)ncnc32)cc1 — pIC50 (MTT; 72 h): 5.29
O=c1cc(OCc2cc(-c3ccc(Cl)cc3Cl)no2)c2ccccc2o1 — pIC50 (MTS; 72 h): < 4.00
COc1ccc(Nc2ncnc3c2ncn3Cc2ccc(C(=O)Nc3ccccc3N)cc2)cc1 — pIC50 (MTT; 72 h): < 4.30
